Rows were chosen to be rich in hits. Some 1.5% of all compounds tested hit in one or more screens of this group.
CXCR6 block: inhibitors of human CXCR6 receptor; CHO-K1 PathHunter CXCR6 beta-arrestin, luminescence; inhibition, % at 20 µM; O00574; actives 0.36% (n = 360,000); in the data active = inhibition above about 34%, passing the limit was not always enough;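 also: antagonist mode with CXCL16 agonist at 10 nM final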
APJ ag: activates the human apelin receptor APJ | P35414 | actives 0.11% (n = 330,000) | CHO-K1 APJ PathHunter beta-arrestin, luminescence; 0% DMSO wells, 100% apelin | AID 2520 | activation, % at 20 µM;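 active = activation more than six SD over the plate average, tested at 20 µM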
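Material: engineered CHO-K1 APJ arrestin reporter cells; amount: 1000 CHO-K1 reporter cells seeded per well; incubation: compound stimulation 90 min at 25 °C, detection 60 min; signal: luminescent beta-gal fragment complementation, chemiluminescent substrate; read-out basis: APJ agonist activity; controls: DMSO-only wells as negative, 10 nM Apelin-13 as positive control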
CCR6 antag: antagonists of human CCR6 receptor; AID 493098; CHO-K1 CCR6 PathHunter beta-arrestin, luminescence, CCL20-stimulated; actives 0.49% (n = 340,000); inhibition, % at 20 µM; P51684;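 active = compounds whose inhibition of the agonist-driven luminescence signal at 20 µM reaches about 50%, limit read from the data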;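 also: cells stimulated with CCL20 at 14 nM final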
APJ antagonist: blocks the human apelin receptor APJ | AID 2521 | P35414 | inhibition, % at 20 µM | CHO-K1 APJ beta-arrestin complementation, luminescence | actives 0.32% (n = 330,000);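 active = inhibition above about 40% at 20 µM, limit read from the data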;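 also: cells challenged with 10 nM apelin-13 agonist together with compound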
HTR2A ag: mouse HTR2A agonism via beta-arrestin recruitment | actives 0.66% (n = 360,000) | AID 624169 | P35363 | CHO-K1 mHTR2A beta-arrestin complementation, luminescence; percent of 30 µM serotonin response | activation, % at 7.6 µM;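 active = activation above a run cutoff, the mean activation of all tested compounds plus 3 SD, cut at about 14% in these data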
NTR1 ag: agonists of human neurotensin receptor NTR1. P30989. NTR1-U2OS beta-arrestin-GFP spot imaging, agonist mode. activation, % at 20 µM. actives 0.17% (n = 330,000). AID 493036;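 active = activation at or above 40% of the spot to cytoplasm intensity ratio, with at least 20 cells analyzed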
MOR ag counter: counter-screen for mouse HTR2A agonists: human mu opioid receptor agonists; actives 5.3% (n = 2,300); shares compounds with HTR2A ag; U2OS OPRM1 beta-arrestin PathHunter, luminescence; DMSO 0%, DAMGO 9.3 µM 100%; AID 624380; activation, % at 9.3 µM;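 active = mean activation above the mean of DMSO-only wells plus 3 SD, cut at about 0.5% in these data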
Target sequence (P35372 whole entry, looked up): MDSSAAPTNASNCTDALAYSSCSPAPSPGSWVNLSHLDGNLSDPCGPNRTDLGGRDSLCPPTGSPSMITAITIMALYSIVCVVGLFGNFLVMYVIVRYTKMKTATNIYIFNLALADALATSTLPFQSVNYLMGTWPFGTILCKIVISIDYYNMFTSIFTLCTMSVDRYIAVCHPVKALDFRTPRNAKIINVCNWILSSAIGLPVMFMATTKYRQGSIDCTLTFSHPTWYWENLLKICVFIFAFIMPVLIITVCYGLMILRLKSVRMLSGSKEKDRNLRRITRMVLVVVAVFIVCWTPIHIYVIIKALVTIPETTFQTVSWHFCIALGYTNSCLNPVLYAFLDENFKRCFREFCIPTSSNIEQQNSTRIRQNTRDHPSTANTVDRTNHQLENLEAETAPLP
m5-HT2A ag conf: confirmation of mouse HTR2A serotonin receptor agonists | shares compounds with HTR2A ag | CHO-K1 PathHunter beta-arrestin recruitment, luminescence; DMSO 0%, 30 µM serotonin 100% | activation, % at 7.6 µM | actives 19% (n = 2,300);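 active = mean activation across triplicates above the hit threshold derived in the original primary screen, cut at about 15% in these data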
Hits are given with their value.

Results for CCOC(=O)C1CCCN(c2nc(C)nc3c2oc2ccccc23)C1 (centres undefined) ?
CXCR6 block: inactive; APJ ag: inactive; CCR6 antag: inactive; APJ antagonist: inactive; HTR2A ag: inactive; NTR1 ag: inactive

How did CCOC(=O)N1CCN(CC(O)COc2ccccc2C(C)C)CC1 (centres undefined) do in these assays?
CXCR6 block: inactive; APJ ag: inactive; CCR6 antag: inactive; APJ antagonist: inactive; HTR2A ag: inactive; NTR1 ag: inactive

How did O=C(COc1ccccc1)Nc1ccc2oc(=O)ccc2c1 do in these assays?
CXCR6 block: inactive; APJ ag: inactive; CCR6 antag: inactive; APJ antagonist: inactive; HTR2A ag: inactive; NTR1 ag: inactive

Results for Cc1ccc(S(=O)(=O)c2nc(-c3ccc(F)cc3)oc2SCC(=O)NCC2CCCO2)cc1 (centres undefined) ?
CXCR6 block: inactive; APJ ag: inactive; CCR6 antag: inactive; APJ antagonist: inactive; HTR2A ag: 15; NTR1 ag: inactive; MOR ag counter: inactive; m5-HT2A ag conf: inactive

How did O=C(N/N=C/c1ccc(-c2cccc([N+](=O)[O-])c2)o1)c1cccs1 do in these assays?
CXCR6 block: inactive; APJ ag: inactive; CCR6 antag: inactive; APJ antagonist: inactive; HTR2A ag: inactive; NTR1 ag: inactive

What do the screens show for `NS(=O)(=O)c1ccc(NC(=S)N2CCN(Cc3ccc4c(c3)OCO4)CC2)cc1`?
CXCR6 block: inactive; APJ ag: inactive; CCR6 antag: inactive; APJ antagonist: inactive; HTR2A ag: inactive; NTR1 ag: inactive

What do the screens show for `O=[N+]([O-])c1ccc(N2CCOCC2)cc1O`?
CXCR6 block: inactive; APJ ag: inactive; CCR6 antag: inactive; APJ antagonist: inactive; HTR2A ag: inactive; NTR1 ag: inactive

Results for Cc1ccc(-c2cc(-c3ccco3)c3c(N)c(C(=O)NN)oc3n2)cc1 ?
CXCR6 block: inactive; APJ ag: inactive; CCR6 antag: inactive; APJ antagonist: inactive; HTR2A ag: 15; NTR1 ag: inactive; MOR ag counter: inactive; m5-HT2A ag conf: inactive

What do the screens show for `Cc1ccc(CNCC(O)(c2ccccc2)c2ccccc2)cc1`?
CXCR6 block: inactive; APJ ag: inactive; CCR6 antag: inactive; APJ antagonist: inactive; HTR2A ag: 20; NTR1 ag: inactive; MOR ag counter: inactive; m5-HT2A ag conf: inactive

How did C[C@H]1CN([C@@H](C)CO)C(=O)c2cc(/C=C/c3ccccc3)cnc2O[C@H]1CN(C)C(=O)c1cccc(F)c1 do in these assays?
CXCR6 block: inactive; HTR2A ag: 17.1; MOR ag counter: inactive; m5-HT2A ag conf: inactive

What do the screens show for `CC(C)c1cc(C(=O)OCC(=O)NC2CC2)c(O)c(C(C)C)c1`?
CXCR6 block: inactive; HTR2A ag: inactive

What do the screens show for `Cc1cccc(NS(=O)(=O)c2ccc(C(=O)N3CCN(c4ccccc4O)CC3)cc2)c1C`?
CXCR6 block: inactive; APJ ag: inactive; CCR6 antag: inactive; APJ antagonist: inactive; HTR2A ag: 16; NTR1 ag: inactive; MOR ag counter: 0.5; m5-HT2A ag conf: inactive

How did CN(C)CCNC(=O)c1cc2ccccc2oc1=O do in these assays?
CXCR6 block: inactive; APJ ag: inactive; CCR6 antag: inactive; APJ antagonist: inactive; HTR2A ag: 16; NTR1 ag: inactive; MOR ag counter: inactive; m5-HT2A ag conf: inactive

What do the screens show for `CCNC(=O)C1(C)CCCN1C(=O)c1ccc2c(c1)OCO2` (centres undefined)?
CXCR6 block: inactive; HTR2A ag: inactive

What do the screens show for `O=C(O)c1ccccc1NS(=O)(=O)c1ccc(NN=Cc2ccc(F)cc2)c([N+](=O)[O-])c1`?
CXCR6 block: inactive; APJ ag: inactive; CCR6 antag: inactive; APJ antagonist: inactive; HTR2A ag: inactive; NTR1 ag: inactive

What do the screens show for `O=C(O)C1CC=CCC1C(=O)NCCc1csc(-c2ccccc2)n1` (centres undefined)?
CXCR6 block: inactive; APJ ag: inactive; CCR6 antag: inactive; APJ antagonist: inactive; HTR2A ag: 16; NTR1 ag: inactive; MOR ag counter: inactive; m5-HT2A ag conf: inactive

How did CCOC(=O)C1(Cc2cccc(F)c2)CCN(CC(O)CO)CC1 (centres undefined) do in these assays?
CXCR6 block: inactive; APJ ag: inactive; CCR6 antag: inactive; APJ antagonist: inactive; HTR2A ag: inactive; NTR1 ag: inactive

What do the screens show for `COc1ccc(NC(=O)Nc2nc(C(N)Cc3ccc(C(F)(F)F)cc3)cs2)cc1` (centres undefined)?
CXCR6 block: inactive; HTR2A ag: 21.4; MOR ag counter: 1.5; m5-HT2A ag conf: inactive

How did CCn1c(SCC(=O)Nc2cc(C)on2)nnc1-c1ccc(S(=O)(=O)N2CCCC2)cc1 do in these assays?
CXCR6 block: inactive; APJ ag: inactive; CCR6 antag: inactive; APJ antagonist: inactive; HTR2A ag: inactive; NTR1 ag: inactive

What do the screens show for `C=C(C)C(=O)OCC(O)COc1ccc(C(C)(C)c2ccc(OCC(O)COC(=O)C(=C)C)cc2)cc1` (centres undefined)?
CXCR6 block: inactive; APJ ag: inactive; CCR6 antag: inactive; APJ antagonist: inactive; HTR2A ag: 17; NTR1 ag: inactive; MOR ag counter: inactive; m5-HT2A ag conf: inactive

Results for COc1cc(Cl)c(S(=O)(=O)N2CCOCC2)cc1Cl ?
CXCR6 block: inactive; APJ ag: inactive; CCR6 antag: inactive; APJ antagonist: inactive; HTR2A ag: 14.5; NTR1 ag: inactive; MOR ag counter: inactive; m5-HT2A ag conf: inactive

Results for Cc1nn(CC(=O)N(C)c2c(N)n(Cc3ccccc3)c(=O)[nH]c2=O)c(C)c1[N+](=O)[O-] ?
CXCR6 block: inactive; APJ ag: inactive; CCR6 antag: inactive; APJ antagonist: inactive; HTR2A ag: inactive; NTR1 ag: inactive

What do the screens show for `CCn1cc(CN2CCC(C(=O)Nc3ccc(Oc4ccccc4F)cc3)CC2)cn1`?
CXCR6 block: inactive; HTR2A ag: 14.6; MOR ag counter: inactive; m5-HT2A ag conf: inactive

What do the screens show for `CCCN(CCC)CC(=O)NCC1(c2ccccc2)CCOCC1`?
CXCR6 block: inactive; APJ ag: inactive; CCR6 antag: inactive; APJ antagonist: inactive; HTR2A ag: 17; NTR1 ag: inactive; MOR ag counter: 0.5; m5-HT2A ag conf: inactive

Results for CCC(C)(C)NC(=O)CN(C(=O)c1csnn1)c1ccccc1-c1ccccc1 ?
CXCR6 block: inactive; APJ ag: inactive; CCR6 antag: inactive; APJ antagonist: inactive; HTR2A ag: 16; NTR1 ag: inactive; MOR ag counter: inactive; m5-HT2A ag conf: inactive

Compound activity: PubChem, several laboratories
